Results published in ChEMBL document CHEMBL4765301, “Discovery of novel TNNI3K inhibitor suppresses pyroptosis and apoptosis in murine myocardial infarction injury” (Eur J Med Chem, 2020).

molecular target: Vascular endothelial growth factor receptor 1 (Homo sapiens) (UniProt P17948); assay: Inhibition of recombinant human FLT1 (783 to end residues) assessed as residual activity at 1 uM using KKKSPGEYVNIEFG as substrate incubated for 40 mins by [gamma-33P]-ATP scintillation counting based radiometry assay relative to control
Sequence (P17948 whole entry): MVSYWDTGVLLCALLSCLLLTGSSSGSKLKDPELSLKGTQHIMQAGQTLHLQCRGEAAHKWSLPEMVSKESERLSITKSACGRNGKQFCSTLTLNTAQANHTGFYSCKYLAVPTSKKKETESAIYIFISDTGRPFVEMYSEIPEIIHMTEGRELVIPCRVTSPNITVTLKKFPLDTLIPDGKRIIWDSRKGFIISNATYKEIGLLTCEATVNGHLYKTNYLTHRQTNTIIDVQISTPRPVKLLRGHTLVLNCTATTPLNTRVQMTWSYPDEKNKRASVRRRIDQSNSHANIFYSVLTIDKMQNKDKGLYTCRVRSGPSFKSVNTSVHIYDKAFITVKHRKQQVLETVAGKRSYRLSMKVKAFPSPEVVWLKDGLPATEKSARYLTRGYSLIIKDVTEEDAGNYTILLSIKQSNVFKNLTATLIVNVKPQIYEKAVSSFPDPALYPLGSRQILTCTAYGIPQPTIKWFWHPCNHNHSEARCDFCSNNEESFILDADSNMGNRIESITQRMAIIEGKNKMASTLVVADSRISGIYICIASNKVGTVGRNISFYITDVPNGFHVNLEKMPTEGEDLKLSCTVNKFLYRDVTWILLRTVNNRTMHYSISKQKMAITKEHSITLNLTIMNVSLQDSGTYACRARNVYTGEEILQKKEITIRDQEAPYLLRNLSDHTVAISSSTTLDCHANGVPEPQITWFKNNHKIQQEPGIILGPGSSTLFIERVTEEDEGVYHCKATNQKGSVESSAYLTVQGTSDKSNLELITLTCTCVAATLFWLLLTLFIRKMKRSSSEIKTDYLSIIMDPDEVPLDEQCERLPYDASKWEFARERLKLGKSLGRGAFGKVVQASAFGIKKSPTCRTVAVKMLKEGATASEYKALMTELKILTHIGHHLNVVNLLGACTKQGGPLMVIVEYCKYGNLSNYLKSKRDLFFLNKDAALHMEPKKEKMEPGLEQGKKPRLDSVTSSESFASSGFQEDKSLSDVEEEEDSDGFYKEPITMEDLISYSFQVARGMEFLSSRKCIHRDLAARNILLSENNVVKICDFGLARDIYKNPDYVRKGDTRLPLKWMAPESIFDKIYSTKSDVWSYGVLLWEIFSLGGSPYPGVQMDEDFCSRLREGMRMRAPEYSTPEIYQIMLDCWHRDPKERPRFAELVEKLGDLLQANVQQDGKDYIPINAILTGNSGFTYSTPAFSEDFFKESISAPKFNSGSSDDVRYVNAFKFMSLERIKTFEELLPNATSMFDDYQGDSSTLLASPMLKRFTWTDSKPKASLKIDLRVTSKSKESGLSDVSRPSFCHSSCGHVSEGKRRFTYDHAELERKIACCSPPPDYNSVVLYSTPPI

SMILES | Activity
CN(C)c1ccc(Nc2ncnc3sc4c(c23)CCN(C(=O)c2cccnc2)C4)cc1NC(=O)c1ccco1 | 89%
CCC(=O)Nc1cc(Nc2ncnc3sc4c(c23)CCN(CC)C4)ccc1N(C)C | 109%
CCC(=O)Nc1cc(Nc2ncnc3sc4c(c23)CCN(Cc2ccccc2)C4)ccc1N(C)C | 106%
CN(C)c1ccc(Nc2ncnc3sc4c(c23)CCNC4)cc1NC(=O)c1ccccn1 | 96%
CN(C)c1ccc(Nc2ncnc3sc4c(c23)CCN(C(=O)c2cnccn2)C4)cc1NC(=O)c1ccco1 | 98%
CCC(=O)Nc1cc(Nc2ncnc3sc4c(c23)CCN(C(=O)c2ccc(C(F)(F)F)cc2)C4)ccc1N(C)C | 109%
CN1CCc2c(sc3ncnc(Nc4ccc(N(C)C)c(NC(=O)c5cccnc5)c4)c23)C1 | 103%
CN1CCc2c(sc3ncnc(Nc4ccc(N(C)C)c(NC(=O)c5ccccn5)c4)c23)C1 | 94%
CN1CCc2c(sc3ncnc(Nc4ccc(N(C)C)c(NC(=O)c5cccs5)c4)c23)C1 | 108%
CN(C)c1ccc(Nc2ncnc3sc4c(c23)CCN(C(=O)c2ccncc2)C4)cc1NC(=O)c1cccs1 | 85%
CCC(=O)Nc1cc(Nc2ncnc3sc4c(c23)CCNC4)ccc1N(C)C | 107%
CCC(=O)Nc1cc(Nc2ncnc3sc4c(c23)CCN(C)C4)ccc1N(C)C | 95%
CN(C)c1ccc(Nc2ncnc3sc4c(c23)CCN(C(=O)c2cccnc2)C4)cc1NC(=O)c1cccs1 | 81%
CN(C)c1ccc(Nc2ncnc3sc4c(c23)CCNC4)cc1NC(=O)c1cccnc1 | 104%
Cc1ccc(C(=O)Nc2cc(Nc3ncnc4sc5c(c34)CCNC5)ccc2N(C)C)cc1 | 96%
CN(C)c1ccc(Nc2ncnc3sc4c(c23)CCNC4)cc1NC(=O)c1cccc2ccccc12 | 105%

molecular target: Receptor tyrosine-protein kinase erbB-2 (Homo sapiens) (UniProt P04626); assay: Inhibition of recombinant human HER2 (676 to end residues) assessed as residual activity at 1 uM using poly(Glu, Tyr) 4:1 as substrate incubated for 40 mins by [gamma-33P]-ATP scintillation counting based radiometry assay relative to control
Sequence (P04626 whole entry): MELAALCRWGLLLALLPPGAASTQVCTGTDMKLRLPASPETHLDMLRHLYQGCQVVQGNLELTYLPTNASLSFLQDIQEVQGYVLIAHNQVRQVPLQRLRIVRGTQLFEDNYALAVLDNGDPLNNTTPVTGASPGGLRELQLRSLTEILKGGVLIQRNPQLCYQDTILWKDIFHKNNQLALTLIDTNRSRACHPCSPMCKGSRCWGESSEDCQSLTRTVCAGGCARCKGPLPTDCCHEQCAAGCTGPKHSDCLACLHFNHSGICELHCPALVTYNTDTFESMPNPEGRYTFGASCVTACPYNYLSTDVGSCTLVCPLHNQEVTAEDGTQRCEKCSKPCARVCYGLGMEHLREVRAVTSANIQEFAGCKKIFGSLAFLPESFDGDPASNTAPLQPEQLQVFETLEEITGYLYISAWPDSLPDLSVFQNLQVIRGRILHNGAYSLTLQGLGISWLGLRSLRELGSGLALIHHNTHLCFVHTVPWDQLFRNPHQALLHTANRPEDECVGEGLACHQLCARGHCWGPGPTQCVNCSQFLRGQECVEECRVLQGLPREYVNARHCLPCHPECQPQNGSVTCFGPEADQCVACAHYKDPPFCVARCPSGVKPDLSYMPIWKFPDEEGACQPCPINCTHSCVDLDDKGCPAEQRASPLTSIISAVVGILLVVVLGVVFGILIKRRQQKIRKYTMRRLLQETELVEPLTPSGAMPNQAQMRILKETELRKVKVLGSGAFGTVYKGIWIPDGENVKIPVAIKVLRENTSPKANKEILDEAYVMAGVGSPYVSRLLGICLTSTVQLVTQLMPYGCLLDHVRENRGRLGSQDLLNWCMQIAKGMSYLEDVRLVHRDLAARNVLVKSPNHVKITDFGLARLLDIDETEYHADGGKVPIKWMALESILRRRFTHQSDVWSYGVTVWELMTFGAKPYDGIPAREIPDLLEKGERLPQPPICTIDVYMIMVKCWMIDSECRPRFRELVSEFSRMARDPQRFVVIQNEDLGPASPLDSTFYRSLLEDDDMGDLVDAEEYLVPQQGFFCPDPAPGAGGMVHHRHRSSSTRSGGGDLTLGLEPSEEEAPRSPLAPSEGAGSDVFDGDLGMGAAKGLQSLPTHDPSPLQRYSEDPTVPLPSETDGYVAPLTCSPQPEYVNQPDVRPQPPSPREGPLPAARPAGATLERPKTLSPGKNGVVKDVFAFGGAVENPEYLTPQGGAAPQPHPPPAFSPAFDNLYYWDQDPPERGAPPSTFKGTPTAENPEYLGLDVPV

SMILES | Activity
CN(C)c1ccc(Nc2ncnc3sc4c(c23)CCN(C(=O)c2cccnc2)C4)cc1NC(=O)c1ccco1 | 101%
CCC(=O)Nc1cc(Nc2ncnc3sc4c(c23)CCN(CC)C4)ccc1N(C)C | 90%
CCC(=O)Nc1cc(Nc2ncnc3sc4c(c23)CCN(Cc2ccccc2)C4)ccc1N(C)C | 94%
CN(C)c1ccc(Nc2ncnc3sc4c(c23)CCNC4)cc1NC(=O)c1ccccn1 | 98%
CN(C)c1ccc(Nc2ncnc3sc4c(c23)CCN(C(=O)c2cnccn2)C4)cc1NC(=O)c1ccco1 | 96%
CCC(=O)Nc1cc(Nc2ncnc3sc4c(c23)CCN(C(=O)c2ccc(C(F)(F)F)cc2)C4)ccc1N(C)C | 103%
CN1CCc2c(sc3ncnc(Nc4ccc(N(C)C)c(NC(=O)c5cccnc5)c4)c23)C1 | 93%
CN1CCc2c(sc3ncnc(Nc4ccc(N(C)C)c(NC(=O)c5ccccn5)c4)c23)C1 | 103%
CN1CCc2c(sc3ncnc(Nc4ccc(N(C)C)c(NC(=O)c5cccs5)c4)c23)C1 | 103%
CN(C)c1ccc(Nc2ncnc3sc4c(c23)CCN(C(=O)c2ccncc2)C4)cc1NC(=O)c1cccs1 | 110%
CCC(=O)Nc1cc(Nc2ncnc3sc4c(c23)CCNC4)ccc1N(C)C | 102%
CCC(=O)Nc1cc(Nc2ncnc3sc4c(c23)CCN(C)C4)ccc1N(C)C | 109%
CN(C)c1ccc(Nc2ncnc3sc4c(c23)CCN(C(=O)c2cccnc2)C4)cc1NC(=O)c1cccs1 | 93%
CN(C)c1ccc(Nc2ncnc3sc4c(c23)CCNC4)cc1NC(=O)c1cccnc1 | 107%
Cc1ccc(C(=O)Nc2cc(Nc3ncnc4sc5c(c34)CCNC5)ccc2N(C)C)cc1 | 92%
CN(C)c1ccc(Nc2ncnc3sc4c(c23)CCNC4)cc1NC(=O)c1cccc2ccccc12 | 90%

molecular target: Epidermal growth factor receptor (Homo sapiens) (UniProt P00533); assay: Inhibition of recombinant human EGFR (696 to end residues) assessed as residual activity at 1 uM using poly(Glu, Tyr) 4:1 as substrate incubated for 40 mins by [gamma-33P]-ATP scintillation counting based radiometry assay relative to control

SMILES | Activity
CN(C)c1ccc(Nc2ncnc3sc4c(c23)CCN(C(=O)c2cccnc2)C4)cc1NC(=O)c1ccco1 | 110%
CCC(=O)Nc1cc(Nc2ncnc3sc4c(c23)CCN(CC)C4)ccc1N(C)C | 93%
CCC(=O)Nc1cc(Nc2ncnc3sc4c(c23)CCN(Cc2ccccc2)C4)ccc1N(C)C | 91%
CN(C)c1ccc(Nc2ncnc3sc4c(c23)CCNC4)cc1NC(=O)c1ccccn1 | 103%
CN(C)c1ccc(Nc2ncnc3sc4c(c23)CCN(C(=O)c2cnccn2)C4)cc1NC(=O)c1ccco1 | 89%
CCC(=O)Nc1cc(Nc2ncnc3sc4c(c23)CCN(C(=O)c2ccc(C(F)(F)F)cc2)C4)ccc1N(C)C | 107%
CN1CCc2c(sc3ncnc(Nc4ccc(N(C)C)c(NC(=O)c5cccnc5)c4)c23)C1 | 105%
CN1CCc2c(sc3ncnc(Nc4ccc(N(C)C)c(NC(=O)c5ccccn5)c4)c23)C1 | 100%
CN1CCc2c(sc3ncnc(Nc4ccc(N(C)C)c(NC(=O)c5cccs5)c4)c23)C1 | 104%
CN(C)c1ccc(Nc2ncnc3sc4c(c23)CCN(C(=O)c2ccncc2)C4)cc1NC(=O)c1cccs1 | 85%
CCC(=O)Nc1cc(Nc2ncnc3sc4c(c23)CCNC4)ccc1N(C)C | 97%
CCC(=O)Nc1cc(Nc2ncnc3sc4c(c23)CCN(C)C4)ccc1N(C)C | 99%
CN(C)c1ccc(Nc2ncnc3sc4c(c23)CCN(C(=O)c2cccnc2)C4)cc1NC(=O)c1cccs1 | 94%
CN(C)c1ccc(Nc2ncnc3sc4c(c23)CCNC4)cc1NC(=O)c1cccnc1 | 108%
Cc1ccc(C(=O)Nc2cc(Nc3ncnc4sc5c(c34)CCNC5)ccc2N(C)C)cc1 | 108%
CN(C)c1ccc(Nc2ncnc3sc4c(c23)CCNC4)cc1NC(=O)c1cccc2ccccc12 | 110%

molecular target: T1, Serine/threonine-protein kinase TNNI3K (Homo sapiens) (UniProt Q59H18); assay: Inhibition of TNNI3K (unknown origin) assessed as residual activity at 1 uM using biotinylated CTnI as substrate by HTRF analysis relative to control
T1 sequence (whole entry): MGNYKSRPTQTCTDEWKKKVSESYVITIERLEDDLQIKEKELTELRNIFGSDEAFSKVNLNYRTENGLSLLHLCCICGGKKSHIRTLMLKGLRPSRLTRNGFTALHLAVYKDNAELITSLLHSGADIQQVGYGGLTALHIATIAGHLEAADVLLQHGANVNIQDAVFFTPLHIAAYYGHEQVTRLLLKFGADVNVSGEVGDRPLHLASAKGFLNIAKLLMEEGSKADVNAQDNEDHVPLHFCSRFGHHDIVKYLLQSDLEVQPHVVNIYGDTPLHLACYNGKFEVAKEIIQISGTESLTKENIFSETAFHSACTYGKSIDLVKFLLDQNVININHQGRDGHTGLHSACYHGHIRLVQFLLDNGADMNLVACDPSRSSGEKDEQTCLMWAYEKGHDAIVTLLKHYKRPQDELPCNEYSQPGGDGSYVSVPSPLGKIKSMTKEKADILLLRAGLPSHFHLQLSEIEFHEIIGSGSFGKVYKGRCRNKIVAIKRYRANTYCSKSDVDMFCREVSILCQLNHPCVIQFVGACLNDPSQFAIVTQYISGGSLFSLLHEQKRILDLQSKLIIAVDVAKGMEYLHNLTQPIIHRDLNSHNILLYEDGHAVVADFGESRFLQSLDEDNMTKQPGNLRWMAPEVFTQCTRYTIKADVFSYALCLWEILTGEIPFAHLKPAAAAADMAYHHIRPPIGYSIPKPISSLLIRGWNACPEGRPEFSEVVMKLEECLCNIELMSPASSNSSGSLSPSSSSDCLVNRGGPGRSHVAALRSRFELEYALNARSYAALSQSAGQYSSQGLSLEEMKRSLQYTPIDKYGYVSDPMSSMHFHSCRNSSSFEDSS
Outline: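 TNNI3K was assayed by HTRF using a GST-tagged TNNI3K kinase domain and a biotinylated cardiac troponin I substrate peptide, followed by the two HTRF detection reagents. Compounds were screened at 1.0 µM, then IC50s were determined.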

SMILES | Activity
CN(C)c1ccc(Nc2ncnc3sc4c(c23)CCN(C(=O)c2cccnc2)C4)cc1NC(=O)c1ccco1 | 41%
CCC(=O)Nc1cc(Nc2ncnc3sc4c(c23)CCN(CC)C4)ccc1N(C)C | 53%
CCC(=O)Nc1cc(Nc2ncnc3sc4c(c23)CCN(Cc2ccccc2)C4)ccc1N(C)C | 48%
CN(C)c1ccc(Nc2ncnc3sc4c(c23)CCNC4)cc1NC(=O)c1ccccn1 | 42%
CN(C)c1ccc(Nc2ncnc3sc4c(c23)CCN(C(=O)c2cnccn2)C4)cc1NC(=O)c1ccco1 | 43%
CCC(=O)Nc1cc(Nc2ncnc3sc4c(c23)CCN(C(=O)c2ccc(C(F)(F)F)cc2)C4)ccc1N(C)C | 41%
CN1CCc2c(sc3ncnc(Nc4ccc(N(C)C)c(NC(=O)c5cccnc5)c4)c23)C1 | 47%
CN1CCc2c(sc3ncnc(Nc4ccc(N(C)C)c(NC(=O)c5ccccn5)c4)c23)C1 | 55%
CN1CCc2c(sc3ncnc(Nc4ccc(N(C)C)c(NC(=O)c5cccs5)c4)c23)C1 | 40%
CN(C)c1ccc(Nc2ncnc3sc4c(c23)CCN(C(=O)c2ccncc2)C4)cc1NC(=O)c1cccs1 | 36%
CCC(=O)Nc1cc(Nc2ncnc3sc4c(c23)CCNC4)ccc1N(C)C | 46%
CCC(=O)Nc1cc(Nc2ncnc3sc4c(c23)CCN(C)C4)ccc1N(C)C | 49%
CN(C)c1ccc(Nc2ncnc3sc4c(c23)CCN(C(=O)c2cccnc2)C4)cc1NC(=O)c1cccs1 | 45%
CN(C)c1ccc(Nc2ncnc3sc4c(c23)CCNC4)cc1NC(=O)c1cccnc1 | 45%
Cc1ccc(C(=O)Nc2cc(Nc3ncnc4sc5c(c34)CCNC5)ccc2N(C)C)cc1 | 78%
CN(C)c1ccc(Nc2ncnc3sc4c(c23)CCNC4)cc1NC(=O)c1cccc2ccccc12 | 71%

molecular target: Vascular endothelial growth factor receptor 2 (Homo sapiens) (UniProt P35968); assay: Inhibition of recombinant human KDR (790 to end residues) assessed as residual activity at 1 uM using myelin basic protein as substrate incubated for 40 mins by [gamma-33P]-ATP scintillation counting based radiometry assay relative to control
Sequence (P35968 whole entry): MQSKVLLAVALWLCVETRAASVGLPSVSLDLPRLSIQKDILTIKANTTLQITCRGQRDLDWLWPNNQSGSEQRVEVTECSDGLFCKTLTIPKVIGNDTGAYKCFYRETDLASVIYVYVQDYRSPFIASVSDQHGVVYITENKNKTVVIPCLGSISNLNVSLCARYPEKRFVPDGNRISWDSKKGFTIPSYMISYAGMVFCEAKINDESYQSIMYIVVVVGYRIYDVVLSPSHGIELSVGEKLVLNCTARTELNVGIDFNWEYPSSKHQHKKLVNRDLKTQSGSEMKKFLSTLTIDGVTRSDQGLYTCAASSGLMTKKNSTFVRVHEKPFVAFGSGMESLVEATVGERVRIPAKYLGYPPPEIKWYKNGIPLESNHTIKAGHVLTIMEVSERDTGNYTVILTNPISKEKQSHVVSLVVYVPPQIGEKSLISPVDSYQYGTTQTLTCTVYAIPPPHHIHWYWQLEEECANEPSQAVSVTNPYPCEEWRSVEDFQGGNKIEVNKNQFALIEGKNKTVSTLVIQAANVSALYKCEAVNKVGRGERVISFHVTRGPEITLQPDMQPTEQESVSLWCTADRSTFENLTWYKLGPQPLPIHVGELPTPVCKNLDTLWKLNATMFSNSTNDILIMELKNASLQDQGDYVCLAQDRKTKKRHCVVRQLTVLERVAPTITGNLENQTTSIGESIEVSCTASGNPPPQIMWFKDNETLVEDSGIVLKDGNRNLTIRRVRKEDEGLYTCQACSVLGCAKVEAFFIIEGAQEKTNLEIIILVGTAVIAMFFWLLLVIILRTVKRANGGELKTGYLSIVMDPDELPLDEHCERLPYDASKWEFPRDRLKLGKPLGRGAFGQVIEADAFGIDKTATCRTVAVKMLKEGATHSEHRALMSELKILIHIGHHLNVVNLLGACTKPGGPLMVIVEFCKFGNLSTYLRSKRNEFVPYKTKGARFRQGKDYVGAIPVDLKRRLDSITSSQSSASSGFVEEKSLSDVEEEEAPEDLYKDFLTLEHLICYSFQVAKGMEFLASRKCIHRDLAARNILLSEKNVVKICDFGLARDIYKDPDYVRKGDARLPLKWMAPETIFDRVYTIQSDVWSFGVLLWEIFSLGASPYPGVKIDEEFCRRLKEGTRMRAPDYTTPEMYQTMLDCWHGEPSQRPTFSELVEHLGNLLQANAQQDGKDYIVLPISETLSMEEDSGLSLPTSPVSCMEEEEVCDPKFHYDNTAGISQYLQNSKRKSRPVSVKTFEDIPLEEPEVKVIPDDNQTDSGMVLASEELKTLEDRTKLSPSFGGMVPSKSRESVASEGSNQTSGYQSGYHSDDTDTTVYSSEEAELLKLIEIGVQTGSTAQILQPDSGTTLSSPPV

SMILES | Activity
CN(C)c1ccc(Nc2ncnc3sc4c(c23)CCN(C(=O)c2cccnc2)C4)cc1NC(=O)c1ccco1 | 93%
CCC(=O)Nc1cc(Nc2ncnc3sc4c(c23)CCN(CC)C4)ccc1N(C)C | 80%
CCC(=O)Nc1cc(Nc2ncnc3sc4c(c23)CCN(Cc2ccccc2)C4)ccc1N(C)C | 85%
CN(C)c1ccc(Nc2ncnc3sc4c(c23)CCNC4)cc1NC(=O)c1ccccn1 | 95%
CN(C)c1ccc(Nc2ncnc3sc4c(c23)CCN(C(=O)c2cnccn2)C4)cc1NC(=O)c1ccco1 | 90%
CCC(=O)Nc1cc(Nc2ncnc3sc4c(c23)CCN(C(=O)c2ccc(C(F)(F)F)cc2)C4)ccc1N(C)C | 95%
CN1CCc2c(sc3ncnc(Nc4ccc(N(C)C)c(NC(=O)c5cccnc5)c4)c23)C1 | 94%
CN1CCc2c(sc3ncnc(Nc4ccc(N(C)C)c(NC(=O)c5ccccn5)c4)c23)C1 | 89%
CN1CCc2c(sc3ncnc(Nc4ccc(N(C)C)c(NC(=O)c5cccs5)c4)c23)C1 | 89%
CN(C)c1ccc(Nc2ncnc3sc4c(c23)CCN(C(=O)c2ccncc2)C4)cc1NC(=O)c1cccs1 | 82%
CCC(=O)Nc1cc(Nc2ncnc3sc4c(c23)CCNC4)ccc1N(C)C | 92%
CCC(=O)Nc1cc(Nc2ncnc3sc4c(c23)CCN(C)C4)ccc1N(C)C | 82%
CN(C)c1ccc(Nc2ncnc3sc4c(c23)CCN(C(=O)c2cccnc2)C4)cc1NC(=O)c1cccs1 | 69%
CN(C)c1ccc(Nc2ncnc3sc4c(c23)CCNC4)cc1NC(=O)c1cccnc1 | 90%
Cc1ccc(C(=O)Nc2cc(Nc3ncnc4sc5c(c34)CCNC5)ccc2N(C)C)cc1 | 95%
CN(C)c1ccc(Nc2ncnc3sc4c(c23)CCNC4)cc1NC(=O)c1cccc2ccccc12 | 88%
